Reference: ChEMBL document CHEMBL1125005, “Synthesis, biological profile, and quantitative structure-activity relationship of a series of novel 3-hydroxy-3-methylglutaryl coenzyme A reductase inhibitors” (J Med Chem, 1990)
pIC50: −log10 of the molar value.

What was measured:
[1] = biological target: T1, 3-hydroxy-3-methylglutaryl-coenzyme A reductase (Rattus norvegicus) (UniProt P51639); assay: The compound was tested for the relative potency with respect to standard compound BMY-21950
T1 sequence (whole entry): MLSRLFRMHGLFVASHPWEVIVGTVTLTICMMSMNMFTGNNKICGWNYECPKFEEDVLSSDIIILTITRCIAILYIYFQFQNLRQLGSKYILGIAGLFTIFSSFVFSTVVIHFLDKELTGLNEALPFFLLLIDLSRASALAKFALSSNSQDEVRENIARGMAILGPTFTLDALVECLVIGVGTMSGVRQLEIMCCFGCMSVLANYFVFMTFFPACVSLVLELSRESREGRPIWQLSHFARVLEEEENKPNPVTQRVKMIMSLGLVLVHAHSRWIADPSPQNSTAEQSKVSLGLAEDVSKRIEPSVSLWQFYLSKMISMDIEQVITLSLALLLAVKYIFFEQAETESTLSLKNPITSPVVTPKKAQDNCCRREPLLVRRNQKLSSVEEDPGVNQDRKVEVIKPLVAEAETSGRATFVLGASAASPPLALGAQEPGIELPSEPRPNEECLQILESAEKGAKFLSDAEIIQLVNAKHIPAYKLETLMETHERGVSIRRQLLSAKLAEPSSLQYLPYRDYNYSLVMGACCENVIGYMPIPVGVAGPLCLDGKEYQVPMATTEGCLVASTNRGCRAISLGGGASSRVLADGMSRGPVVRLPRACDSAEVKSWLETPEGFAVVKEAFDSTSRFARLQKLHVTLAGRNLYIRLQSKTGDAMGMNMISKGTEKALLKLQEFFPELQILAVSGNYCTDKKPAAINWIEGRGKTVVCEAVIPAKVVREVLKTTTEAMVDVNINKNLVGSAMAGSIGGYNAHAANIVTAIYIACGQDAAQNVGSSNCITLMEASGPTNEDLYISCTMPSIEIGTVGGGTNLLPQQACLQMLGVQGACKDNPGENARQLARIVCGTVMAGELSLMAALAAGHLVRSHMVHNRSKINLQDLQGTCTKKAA

[2] = biological target: T2, 3-hydroxy-3-methylglutaryl-coenzyme A reductase (Rattus norvegicus, UniProt P51639); assay: In vitro inhibitory activity was measured against rat liver HMG-CoA reductase
T2 sequence (P51639 whole entry): T1 sequence (whole entry)
How it was run: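 Enzyme: intact, fully activated rat liver microsomal HMG-CoA reductase, 50–100 μg protein in buffer A (50 mM imidazole HCl, 250 mM NaCl, 1 mM EDTA, 1 mM EGTA, 5 mM DTT, pH 7.2). Preincubated with inhibitor for 10 min at 37 °C. d,l-[3-14C]HMG-CoA (0.33 mM) and NADPH (3.0 mM) then added. [14C]mevalonate formation measured. IC50 from linear regression of % inhibition vs log concentration, ≥4 dilutions in duplicate.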

Rattus norvegicus [3] = species: Rattus norvegicus; assay: In vitro inhibitory potency for cholesterol synthesis was measured in rat adrenals; assay type: functional, Adrenal gland
Rattus norvegicus [4] = species: Rattus norvegicus; assay: In vitro inhibitory potency for cholesterol synthesis was measured in rat ileum; assay type: functional
Rattus norvegicus [5] = species: Rattus norvegicus; assay: In vitro inhibitory potency for cholesterol synthesis was measured in rat spleen; assay type: functional
How it was run: (§1)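 Rat spleen and testes cell dispersions, prepared nonenzymatically. Na-salt inhibitors were preincubated with cells for 15 min under the hepatocyte conditions. [14C]acetate (45–55 μCi per μmol, 5 μCi per mL) was then incorporated for 60 min. Sterol IC50 is reported as a ratio to the IC50 in rat hepatocytes.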

Rattus norvegicus [6] = species: Rattus norvegicus; assay: In vitro inhibitory potency for cholesterol synthesis was measured in rat testes; assay type: functional, Testis; how it was run: as §1
[7] = biological target: T2, 3-hydroxy-3-methylglutaryl-coenzyme A reductase; assay: (§2) In vitro inhibitory activity was measured against rat liver HMG-CoA reductase using [2-14C]-acetate incorporation
How it was run: (§3)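 Parenchymal hepatocytes from chow-fed male Wistar rats (180–280 g), collagenase-perfused, viability >95%. Cells held at 100 mg wet weight/2.0 mL in MEM with bicarbonate/HEPES, pH 7.4, 2% BSA, under 95% O2/5% CO2. Preincubated with inhibitor for 15 min, with DMSO at 0.5% final for lactones. [2-14C]acetate then added for 60 min at 37 °C. 14C in 3β-hydroxysterols counted.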

Bos taurus = species: Bos taurus; assay: In vitro inhibitory potency for cholesterol synthesis was measured in bovine lens epithelial cell cultures
[8] = biological target: T2, 3-hydroxy-3-methylglutaryl-coenzyme A reductase; assay: as §2; remark: listed apart in the source
How it was run: as §3, with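 “counted. IC50 by regression from ≥4 concentrations; mean of n experiments.” for “counted.”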

SMILES	Relative potency [1]	pIC50 [2]	other results
CC(C)n1nnc(C(/C=C/[C@@H](O)C[C@@H](O)CC(=O)O)=C(c2ccc(F)cc2)c2ccc(F)cc2)n1	< 6e-05	< 3.52	
Cn1nnnc1C(C=C=C[C@@H](O)C[C@@H](O)CC(=O)O)=C(c1ccc(F)cc1)c1ccc(F)cc1	0.0033	5.24	
CC(C)(C)n1nnc(C(/C=C/[C@@H](O)C[C@@H](O)CC(=O)O)=C(c2ccc(F)cc2)c2ccc(F)cc2)n1 (stereo in doubt; 49) [listing 1 of 2 here]		7.72	
Cn1nnnc1C(/C=C/[C@@H](O)C[C@@H](O)CC(=O)O)=C(\c1ccccc1)c1ccc(F)cc1	0.43	7.36	
CC[C@H](C)C(=O)O[C@H]1C[C@@H](C)C=C2C=C[C@H](C)[C@H](CC[C@@H]3C[C@@H](O)CC(=O)O3)[C@H]21 [LOVASTATIN]	0.71	7.57	IC50 ratio (Rattus norvegicus [3]): 1; IC50 ratio (Rattus norvegicus [4]): 1.2; IC50 ratio (Rattus norvegicus [5]): 1.2; IC50 ratio (Rattus norvegicus [6]): 1.3; pIC50 [7]: 7.49; IC50 ratio (Bos taurus): 1.6
CCn1nnnc1C(/C=C/[C@@H](O)C[C@@H](O)CC(=O)O)=C(c1ccc(F)cc1)c1ccc(F)cc1	0.017	5.96	
N#CC(/C=C/[C@@H](O)C[C@@H](O)CC(=O)O)=C(c1ccc(F)cc1)c1ccc(F)cc1	0.0024	5.10	
Cc1ccc(C(=C(/C=C/[C@@H](O)C[C@@H](O)CC(=O)O)c2nnnn2C)c2ccc(C)cc2F)c(F)c1	0.032	6.24	
Cn1nnnc1C(/C=C/[C@@H](O)C[C@@H](O)CC(=O)[O-])=C(c1ccc(F)cc1)c1ccc(F)cc1.[Na+] (stereo in doubt; 3a)		7.37	IC50 ratio (Rattus norvegicus [3]): 76; IC50 ratio (Rattus norvegicus [4]): 129; IC50 ratio (Rattus norvegicus [5]): 149; IC50 ratio (Rattus norvegicus [6]): 86; IC50 ratio (Bos taurus): 144; pIC50 [8]: 7.68
Cn1nnnc1C(/C=C/[C@@H](O)C[C@@H](O)CC(=O)O)=C(c1ccc(F)cc1)c1ccc(F)cc1 (stereo in doubt; 3a)	0.43		
O=C(O)C[C@H](O)C[C@H](O)/C=C/C(=C(c1ccc(F)cc1)c1ccc(F)cc1)C1N=NN=N1	0.0058	6.48	
Cc1cc(C(=C(/C=C/[C@@H](O)C[C@@H](O)CC(=O)O)c2nnnn2C)c2ccc(F)c(C)c2)ccc1F	0.12	6.80	
Cn1nnnc1C(/C=C/[C@@H]1C[C@@H](O)CC(=O)O1)=C(c1ccc(F)cc1)c1ccc(F)cc1			pIC50 [7]: 7.62
CC(C)(C)n1nnc(C(/C=C/[C@@H](O)C[C@@H](O)CC(=O)O)=C(c2ccc(F)cc2)c2ccc(F)cc2)n1 (stereo in doubt; 47) [listing 1 of 2 here]		5.43	
Cn1nnc(C(/C=C/[C@@H](O)C[C@@H](O)CC(=O)O)=C(c2ccc(F)cc2)c2ccc(F)cc2)n1	0.00063	4.52	
CC(C)n1nnnc1C(/C=C/[C@@H](O)C[C@@H](O)CC(=O)O)=C(c1ccc(F)cc1)c1ccc(F)cc1	0.0014	4.85	
Cn1nnnc1C(/C=C/[C@@H](O)C[C@@H](O)CC(=O)O)=C(c1ccccc1)c1ccccc1	0.1	6.72	
CC(/C=C/[C@@H](O)C[C@@H](O)CC(=O)O)=C(c1ccc(F)cc1)c1ccc(F)cc1	0.0024	5.10	
CC(C)C(/C=C/[C@@H](O)C[C@@H](O)CC(=O)O)=C(c1ccc(F)cc1)c1ccc(F)cc1	0.095	6.64	
Cn1nnnc1C(/C=C/[C@@H](O)C[C@@H](O)CC(=O)O)=C(c1ccc(F)cc1)c1ccc(F)cc1 (stereo in doubt; 48)		< 3.52	
CC(C)n1nnnc1C(C=C=C[C@@H](O)C[C@@H](O)CC(=O)O)=C(c1ccc(F)cc1)c1ccc(F)cc1	0.00015	3.89	
Cc1ccc(C(=C(/C=C/[C@@H](O)C[C@@H](O)CC(=O)O)c2nnnn2C)c2ccc(C)cc2C)c(C)c1	0.012	5.80	
CC(C)(C)n1nnc(C(/C=C/[C@@H](O)C[C@@H](O)CC(=O)O)=C(c2ccc(F)cc2)c2ccc(F)cc2)n1 (stereo in doubt; 49) [listing 2 of 2 here]	1		
Cc1cc(F)ccc1C(=C(/C=C/[C@@H](O)C[C@@H](O)CC(=O)O)c1nnnn1C)c1ccc(F)cc1C	0.67	7.54	
COc1ccc(C(=C(/C=C/[C@@H](O)C[C@@H](O)CC(=O)O)c2nnnn2C)c2ccc(OC)cc2)cc1	0.014	5.85	
Cc1ccc(C(=C(/C=C/[C@@H](O)C[C@@H](O)CC(=O)O)c2nnnn2C)c2ccc(C)cc2)cc1	0.015	5.89	
CCn1nnc(C(/C=C/[C@@H](O)C[C@@H](O)CC(=O)O)=C(c2ccc(F)cc2)c2ccc(F)cc2)n1	9.1e-05	3.70	
CC(C)(C)n1nnc(C(/C=C/[C@@H](O)C[C@@H](O)CC(=O)O)=C(c2ccc(F)cc2)c2ccc(F)cc2)n1 (stereo in doubt; 47) [listing 2 of 2 here]	0.005		
